Results published in paper PMC6943944 (Journal of medicinal chemistry, 2019).
In brackets after ≈: the same amount, converted by molar mass.

Experiments:
[1] = Biodistribution of 67Ga complexes in naive mice; type: in vivo; settings: naive female CBJ mice (n = 3), intravenous, 0.8–1.2 MBq, 1 h p.i.
Outline: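 Naive female CBJ mice (8–10 weeks) received 0.8–1.2 MBq of 67Ga complex via tail-vein catheter. The complex was formed from 67GaCl3 (derived from 67Ga-citrate) and ligand in HEPES at pH 7.4, with labelling checked by radio-HPLC. A 67Ga-citrate group was also dosed. At 1 h p.i. mice were killed, organs harvested and gamma-counted (% ID/g), and urine metabolites analysed by radio-HPLC.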

E. coli AN193 = assay: MIC assay in E. coli AN193; type: cell-based, Escherichia coli; settings: E. coli AN193 carrying a mutation of the FhuA gene; compared with wt E. coli K12
E. coli K12 [2] = assay: Challenge MIC assay in E. coli with 100-fold excess Fe-siderophore; type: cell-based, Escherichia coli; settings: for MIC90: Escherichia coli, K12, 18 h, read-out: MIC90 (+DP, +100× Fe siderophore)
K. pneumoniae CRE-11 = assay: Growth inhibition; type: cell-based, Klebsiella pneumoniae; settings: for MIC90: Klebsiella pneumoniae, CRE11, 18 h, read-out: MIC90 K. pneumoniae CRE-11
Outline: (§1)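 Broth microdilution in cation-adjusted Mueller–Hinton II broth made iron-deficient with 2,2′-bipyridine. Test compound stock was 0.3 mM in sterile water, with concentration verified by ICP-OES/UV–vis. Serial dilutions gave a final range of 0.3 × 10−4 to 1.56 × 10−12 M, with diluted inoculum added. Ciprofloxacin served as comparator. Incubation was 18 h at 37 °C with absorbance read. MIC was the lowest concentration giving ≥90% growth inhibition relative to negative-control wells.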

P. aeruginosa PA01 = assay: Growth inhibition; type: cell-based, Pseudomonas aeruginosa; settings: for MIC90: Pseudomonas aeruginosa, PA01, 18 h, read-out: MIC90 P. aeruginosa PA01
Outline: as §1

S. aureus RN4220 = assay: Growth inhibition; type: cell-based, Staphylococcus aureus; settings: for MIC90: Staphylococcus aureus, RN4220, 18 h, read-out: MIC90 S. aureus RN4220
E. coli K12 [3] = assay: MIC assay in E. coli K12 in iron-deficient; type: cell-based; settings: Escherichia coli, K12, 18 h, read-out: MIC90 (+DP)
[4] = cited from earlier work

O=C([O-])CC(O)(CC(=O)[O-])C(=O)[O-].[67Ga+3] [^67Ga-citrate]
clearance route from biodistribution (in words) [1]: predominantly renal clearance

CC(=O)N(O)CCCCCNC(=O)CCC(=O)N(O)CCCCCNC(=O)CCC(=O)N(O)CCCCCNC(=O)CCC(=O)N1CCN(c2cc3c(cc2F)c(=O)c(C(=O)O)cn3C2CC2)CC1 [apo D1, 7-{4-[4-(5-{N-4-[5-(N-4-{5-[N-Acetyl-(hydroxyamino)]pentylamino}−4-oxobutyry(hydroxyamino))pentyl-amino]-4-oxobutyryl(hydroxyamino)}pentylamino)-4-oxobutyryl]-1-piperazinyl}−1-cyclopropyl-6-fluoro-4-oxo-1H-quinoline-3-carboxylic Acid]
growth inhibitory activity in E. coli AN193 (in words) (E. coli AN193): retain comparable MIC values

CC(=O)N(O)CCCC(N)C(=O)NC(CCCN(O)C(C)=O)C(=O)NC(CCCN(O)C(C)=O)C(=O)NCCC(=O)N1CCN(c2cc3c(cc2F)c(=O)c(C(=O)O)cn3C2CC2)CC1 (centres unmarked) [apo D2, 7-[4-(3-{5-[N-Acetyl(hydroxyamino)]-2-{5-[N-acetyl(hydroxyamino)]-2-{5-[N-acetyl(hydroxyamino)]-2-aminovalerylamino}-valerylamino}valerylamino}propionyl)-1-piperazinyl]-1-cyclopropyl-6-fluoro-4-oxo-1H-quinoline-3-carboxylic Acid]
MIC90 (E. coli K12 [2]): > 100 µM | growth inhibitory activity in E. coli AN193 (in words) (E. coli AN193): completely muted | MIC90 (K. pneumoniae CRE-11): > 100 µM | MIC90 (P. aeruginosa PA01): 7.5 µM (≈ 6.89 µg/mL) | MIC90 (S. aureus RN4220): 15 µM (≈ 13.8 µg/mL) | MIC90 (E. coli K12 [3]): 0.23 µM (≈ 0.211 µg/mL)

O=C(O)c1cn(C2CC2)c2cc(N3CCNCC3)c(F)cc2c1=O [ciprofloxacin]
impact of 100× Fe–DFO or 100× Fe–LDFC on potency (in words) (E. coli K12 [2]; E. coli, challenge MIC assay): no impact | MIC90 (E. coli K12 [2]): 0.23 µM (≈ 0.0762 µg/mL) | MIC90 (K. pneumoniae CRE-11): 3.12 µM (≈ 1.03 µg/mL) | MIC90 (P. aeruginosa PA01): 0.94 µM (≈ 0.311 µg/mL) | MIC90 (S. aureus RN4220): 1.9 µM (≈ 0.63 µg/mL) | MIC90 (E. coli K12 [3]): 0.2 µM (≈ 0.0663 µg/mL)

CC(=O)N(O)CCCCCNC(=O)CCC(=O)N(O)CCCCCNC(=O)CCC(=O)N(O)CCCCCN [desferrioxamine (DFO), desferrioxamine]
log Ka of the gallium complex [4]: 28.65

albomycin [Fe-D3 (albomycin)]
growth inhibitory activity in E. coli AN193 (in words) (E. coli AN193): completely muted | MIC90 K. pneumoniae CRE-11 (K. pneumoniae CRE-11; carbapenem resistant K. pneumoniae CRE-11, iron-limiting conditions, 37 °C, 18 h): 0.00023 μM | growth inhibitory activity in K. pneumoniae (in words) (K. pneumoniae CRE-11; carbapenem resistant K. pneumoniae, iron-limiting conditions): exceptional potency | MIC90 P. aeruginosa PA01 (P. aeruginosa PA01; wild-type P. aeruginosa PA01, iron-limiting conditions, 37 °C, 18 h): >30 µM | MIC90 S. aureus RN4220 (S. aureus RN4220; wild-type S. aureus RN4220, iron-limiting conditions, 37 °C, 18 h): 0.94 µM
